Assay outcomes (PubChem)
Insulin prom inh: TRM-6 insulin promoter activity inhibition; AID 1273; inhibition, % at 2 µM; TRM-6 cells (human fetal islet line), insulin promoter-eGFP reporter, imaging; reporter expression induced with tamoxifen; 130,000 tested, 0.9% active;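 active = inhibition above the mean plus 3 SD, with well images judged a real hit on visual review, cut at about 60% in these data, passing the limit was not always enough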
Furin inh: inhibitors of human furin. P09958. 220,000 tested, 0.061% active. purified furin, fluorogenic substrate cleavage. AID 463115. inhibition, % at 20 µM or 30 µM; in the data active = inhibition above about 25%
Target sequence (P09958 108-714 limits assumed): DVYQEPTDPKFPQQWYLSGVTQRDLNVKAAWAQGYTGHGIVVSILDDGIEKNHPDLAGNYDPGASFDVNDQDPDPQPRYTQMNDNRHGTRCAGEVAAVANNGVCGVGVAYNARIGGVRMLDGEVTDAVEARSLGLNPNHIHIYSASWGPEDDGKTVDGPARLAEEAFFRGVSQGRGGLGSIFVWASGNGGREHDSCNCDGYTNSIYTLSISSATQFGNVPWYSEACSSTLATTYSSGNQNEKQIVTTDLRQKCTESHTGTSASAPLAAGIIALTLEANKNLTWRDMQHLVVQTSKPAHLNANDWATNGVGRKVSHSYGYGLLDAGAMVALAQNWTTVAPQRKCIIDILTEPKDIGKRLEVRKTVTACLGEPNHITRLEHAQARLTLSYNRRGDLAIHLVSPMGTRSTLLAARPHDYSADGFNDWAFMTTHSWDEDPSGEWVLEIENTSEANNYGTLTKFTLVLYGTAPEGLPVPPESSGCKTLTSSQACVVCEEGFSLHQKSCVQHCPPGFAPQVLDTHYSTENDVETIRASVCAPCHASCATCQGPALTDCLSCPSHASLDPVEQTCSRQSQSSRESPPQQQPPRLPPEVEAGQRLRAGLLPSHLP
Autophagy HCS: autophagy modulation, high-content screen. 190,000 tested, 0.98% active. calls only at 10 µM (by protocol). MEF GFP-LC3 puncta imaging; test concentration mostly 10 µM;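 active = percentage of spot-positive cells more than 3 SD above its plate mean, without a fluorescence outlier flag or 80% toxicity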
HSV augment: HSV replication enhancement | AID 1956 | 220,000 tested, 0.005% active | maximum fold increase | HSV replication augmentation in cells, fold increase; in the data active = maximum fold increase above about 1.5; tested in PC3 cells
Dynein cargo inh: blocks dynein driven cargo transport along microtubules | AID 1381 | 3617.4 mouse cells, GR-EGFP nuclear translocation imaging; test concentration mostly 20 µM; stimulated with dexamethasone, 1 µM; stronger effect = lower value | z-score, hits read low | 220,000 tested, 0.47% active;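 active = plate z-score of nuclear minus cytoplasmic receptor signal below a set negative limit, without overly bright fluorescence or cell loss, cut at about -3.5 in these data, passing the limit was not always enough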;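 note: z-score of nuclear minus cytoplasmic ring GR-EGFP intensity difference per well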
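Buffer or medium: tetracycline-free induction medium containing charcoal-stripped FBS / Reagent: dexamethasone agonist, 1.0 µM final, for 30 min / Technique: automated 10x imaging of fixed Hoechst-stained cells / Times: induction 48 h, compound 1 h, agonist 30 min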
Insulin prom up: MIN6 insulin promoter up-regulation; z-score at 5 µM; MIN6 insulin promoter-GFP reporter, high-content imaging; stronger effect = higher value; 190,000 tested, 0.3% active;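 active = z-score above 3 at 5 µM with at least 500 cells counted in the well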
A number is an active result; 0 = inactive; - = no result given; + = active, no number. Hits are enriched below; roughly 2% of the tested compounds scored in any of these assays.

SMILES	Insulin prom inh	Furin inh	Autophagy HCS	HSV augment	Dynein cargo inh	Insulin prom up
CCN(c1ccccc1)S(=O)(=O)c1ccc(C(=O)Nc2nnc(C3CC3)o2)cc1	78	0	0	0	0	0
CCOC(=O)c1sc(NN=C(C(=O)OC)C(=O)OC)c(C(=O)OCC)c1C	-	0	0	0	0	0
O=C(NCCCCCCNC(=O)c1cncc(O)c1)c1cncc(O)c1	-	0	-	0	0	0
Cc1c2cnn(-c3ccccc3)c(=O)c2c(C)n1CCCC(=O)NCCN1CCN(C)CC1	-	0	-	0	0	0
O=C1C2C3c4ccccc4C(c4ccccc43)[C@@H]2C(=O)N1c1cccnc1 (stereo not given in full)	-	0	0	0	0	0
CCCn1nnc(NC(=O)c2cccc(OCC)c2)n1	0	0	+	0	0	0
COc1ccc(-n2c(C)c(C(C)=O)c(C(C)=O)c2C)cc1OC	71	0	0	0	0	0
O=C(O)c1cn(-c2ccc(F)c(F)c2)c2c(F)c(F)c(F)c(F)c2c1=O	0	0	0	0	-6.4	0
CCN(CCCNC(=O)COc1cc(=O)n(CC)c2ccccc12)Cc1ccccc1	0	0	+	0	0	0
O=C(c1ccc([N+](=O)[O-])cc1)N(Cc1ccc(Cl)cc1Cl)N1C(=O)CCCC1=O	0	0	0	0	0	0
CCN(CC)c1ccc2c(Cl)c(Br)c(=O)oc2c1	0	0	+	-	0	-
Cc1cc(O)c(C(C)C)cc1NC(=O)c1cccc(Cl)c1	0	0	0	0	0	0
CCOc1ccc(-n2c(C)c(C(C)=O)c(C(C)=O)c2C)cc1	0	0	+	0	0	-
Cc1c(C(c2ccc([N+](=O)[O-])cc2)c2c(C)n(C)n(-c3ccccc3)c2=O)c(=O)n(-c2ccccc2)n1C	-	0	0	0	0	4.14
O=C(CCn1c(=S)oc2ccccc21)NCCC1=CCCCC1	-	0	-	0	0	0
CCn1c(SCC(=O)NC(C)C)nnc1-c1cccs1	0	0	+	0	0	-
O=C(c1cc2cc([N+](=O)[O-])ccc2oc1=O)N1CCN(c2ncccn2)CC1	0	0	+	0	0	0
COc1cccc(/C=C/C(=O)Nc2ccc3c(c2)OCCO3)c1OC	-	0	+	0	0	0
COc1ccc(C(=O)Nc2ccc(NS(=O)(=O)c3ccccc3)cc2)cc1OC	-	0	-	0	0	0
COc1ccc(CCNC(=O)c2ccc(N3CCCC3=O)cc2)cc1OC	0	26.3	0	0	0	0
COc1ccc(NC(=O)CSc2nnc(-c3cccs3)n2C)cc1OC	0	0	0	0	0	3.5
COC(=O)C1=C2SC(C)C(=O)N2C(N)=C(C#N)C1c1cc(OC)c(OC)c(OC)c1 (stereo not given)	-	0	0	0	0	0
CCOc1ccc(N(C(=O)CNC(=O)c2cccs2)C(C(=O)NCC2CCCO2)c2ccc(OC)c(OC)c2)cc1 (stereo not given)	0	0	+	0	0	0
COc1ccc(OCC(=O)Nc2ccc(S(=O)(=O)Nc3nc(C)cc(C)n3)cc2)cc1	-	0	0	0	0	0
CCC(=O)Nc1cccc(C(=O)OCc2cccc([N+](=O)[O-])c2)c1	0	0	0	0	0	0
SMILES	Insulin prom inh	Furin inh	Autophagy HCS	HSV augment	Dynein cargo inh	Insulin prom up
COc1cc2c(O)c3c(c(-c4ccc5c(c4)OCO5)c2cc1OC)C(=O)OC3	0	0	+	0	0	0
CC1=NOC(=O)/C1=C/c1ccc(-c2ccc(Cl)cc2)o1	0	0	0	0	0	-
Cc1noc(-c2ccc(C(F)(F)F)cc2)c1NC(=O)Nc1ccc(Cl)cc1	-	0	-	0	0	-
O=C(c1ccc([N+](=O)[O-])cc1)N(Cc1ccc(Cl)cc1)N1C(=O)CCCC1=O	0	0	+	0	0	0
COc1ccc(N/N=C(/C(C)=O)N2CCCc3ccccc32)cc1	-	0	-	0	0	0
O=C1C2ON(c3ccccc3)C(c3ccncc3)C2C(=O)N1c1ccccc1 (stereo not given)	73	0	0	0	0	0
CCOc1cc(C2C(C(=O)c3ccc(C)cc3)=C(C(=O)OC)Nc3nnnn32)ccc1O (stereo not given)	0	0	0	2.11	0	0
Cc1cccc(C2=NNC(=O)C(c3ccc(Cl)cc3)C2)c1 (stereo not given)	100	0	0	0	0	0
CC(CN1CCOCC1)OC(=O)C(c1ccccc1)c1ccccc1 (stereo not given)	0	0	0	0	0	-
Cc1cccc(C(=O)N/C(=C\c2ccc(C)o2)C(=O)O)c1	-	0	-	0	0	0
CCC(C)(C)n1nnnc1C(C(C)C)N1CCSCC1 (stereo not given)	0	0	+	0	0	0
Cc1cc(C)nc(/N=C(\NC(=O)C(C)(C)C)Nc2ccc(F)cc2)n1	-	0	-	0	0	0
